Cneo AK release = causes C. neoformans cell lysis | adenylate kinase release luminescence, 4 h; normalised: neutral wells 0, clomiphene wells 100 | lysis activity, % at 15 µM | hit rate 0.2% among 360,000 | AID 651654;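 active means mean lysis activity across replicates of at least 80%, whatever share of replicates individually reach that level; inactive means mean lysis activity below 80%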
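Assay system: Cryptococcus neoformans yeast cells / Dosing: single-point compound dose / Timing: 4 h at 37 °C static, read 1 h later / Measured by: luminescence of released adenylate kinase using an AK detection reagent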
ERAP1 inh = blocks human ERAP1 aminopeptidase activity; hit rate 0.15% among 340,000; inhibition, % at 10.7 µM; Q9NZ08; recombinant ERAP1, Leu-AMC fluorescence, 60 min;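 active means mean replicate inhibition of at least 30%, or all replicates individually reaching that 30% level; inactive means mean below 30% and not every replicate reaching it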;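 further: 0% = neutral control wells and 100% = L-leucinethiol positive control wells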
FGF22 binding = shifts melting point of recombinant human FGF22; recombinant FGF22 thermal shift, SYPRO orange fluorescence; percent of sucrose octasulfate shift, DMSO zero; activity (Tm shift, normalised), % at 9.99 µM; hit rate 1.5% among 340,000;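 active means mean Tm shift, scaled 0 neutral to 100 positive control, at about 1.3% or above, every replicate too, limit read from the data; inconclusive means no clear call, values can overlap the other calls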
Target sequence (Q9HCT0 whole entry, looked up): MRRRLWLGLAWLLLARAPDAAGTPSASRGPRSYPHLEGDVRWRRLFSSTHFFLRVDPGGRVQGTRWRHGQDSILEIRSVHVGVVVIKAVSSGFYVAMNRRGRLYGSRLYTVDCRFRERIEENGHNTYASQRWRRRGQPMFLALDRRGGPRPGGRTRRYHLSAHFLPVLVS
Env fusion inh = inhibitors of HIV Env-mediated cell fusion; HeLa-JRFL Env/CEM21 cell fusion, luciferase; inhibition, % at 12.3 µM; hit rate 1.1% among 360,000;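 active means mean replicate inhibition score of at least 50 and every replicate individually at or above 50; inconclusive means only one of the two criteria met; inactive means mean below 50 and not all replicates reaching 50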;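 further: 0% = plate neutral controls and 100% = maraviroc near 300 nM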
rRNA inh HTS = selective bacterial rRNA inhibition in E. coli. E. coli WT GFP vs humanized-ribosome RFP mutants, fluorescence, 24 h; hits give low values; DMSO median 0, no signal -100. GFP signal change (wild-type ribosome), % (concentration not given with the values). hit rate 1.6% among 350,000;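 active means significant combined selectivity score with lowered wild-type GFP, culture density cut under 30%, mutant RFP and density less affected; inactive means any of these conditions unmet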
PGC1a acetyl inh = lowers PGC1a acetylation signal in U2OS cells; AlphaScreen anti-acetyl-lysine; with virally co-expressed GCN5 acetyltransferase; inhibition, % at 15.6 µM; hit rate 0.17% among 350,000; AID 651687;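 active means every replicate shows inhibition of at least 40%; inconclusive means mean inhibition at least 40% but some replicate below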;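 further: 0% = neutral control wells and 100% = positive control wells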
Active calls of the source: *. Rows were chosen to be rich in hits. Some 3.5% of all compounds tested hit in one or more screens of this group.

How did COc1cccc(-c2ccc([C@H]3[C@@H](CO)N4CCCCN(C(=O)Cc5ccncc5)C[C@H]34)cc2)c1 do in these assays?
Cneo AK release: 0; ERAP1 inh: -1; FGF22 binding: 1; rRNA inh HTS: -2; PGC1a acetyl inh: -21

What do the screens show for `CCOC(=O)Cn1cc(C=C2C(=O)N(C)C(=O)N(C)C2=O)c2ccccc21`?
Cneo AK release: -1; ERAP1 inh: -2; FGF22 binding: 0; Env fusion inh: 11; rRNA inh HTS: 22; PGC1a acetyl inh: 4

Results for CCC(=NCc1ccc(F)cc1)c1c(O)n(C)c(=O)n(C)c1=O ?
Cneo AK release: 0; Env fusion inh: 80*; PGC1a acetyl inh: 0

How did C[C@]12CC[C@@H](O)CC1=CCC1C2CC[C@@]2(C)C1CC[C@@H]2N (some centres undefined) do in these assays?
Cneo AK release: -2; ERAP1 inh: 3; FGF22 binding: 0; Env fusion inh: -213; rRNA inh HTS: -4; PGC1a acetyl inh: -2

Results for CCOC(=O)C1(c2ccccc2)CCN(CCC(=O)Nc2ccc(OC)cc2)CC1 ?
Cneo AK release: 2; ERAP1 inh: 2; FGF22 binding: 0; Env fusion inh: -27

What do the screens show for `COc1ccc(CN2CC=C(c3ccc(F)cc3)CC2)cc1Br`?
Cneo AK release: 0; ERAP1 inh: 7; FGF22 binding: 0; Env fusion inh: 18; rRNA inh HTS: -12; PGC1a acetyl inh: -3

Results for O=C1NCN(c2ccccc2)C12CCN(C(c1ccccc1)c1nnnn1Cc1ccccc1)CC2 (centres undefined) ?
Cneo AK release: -32; FGF22 binding: -1; Env fusion inh: -319; rRNA inh HTS: -21*; PGC1a acetyl inh: -27

Results for Cc1ccc(/C=C2\C(=O)NC(=O)N(Cc3ccccc3Cl)C2=O)o1 ?
ERAP1 inh: 50*; FGF22 binding: 0; Env fusion inh: -93; rRNA inh HTS: 1

How did COC(=O)c1cccc(NC(=O)N2C[C@H]3C[C@@H](C2)c2cccc(=O)n2C3)c1 do in these assays?
Cneo AK release: 2; ERAP1 inh: 1; FGF22 binding: 0; rRNA inh HTS: 9; PGC1a acetyl inh: 3

How did CN1C(=O)C(=Cc2ccc(Sc3ccccc3)o2)C(=O)N(C)C1=O do in these assays?
ERAP1 inh: 7; FGF22 binding: 0; Env fusion inh: -3; rRNA inh HTS: -1

Results for O=C1NCN(c2ccccc2)C12CCN(C(c1nnnn1Cc1ccccc1)C1CC1)CC2 (centres undefined) ?
Cneo AK release: 11; ERAP1 inh: 0; FGF22 binding: 0; Env fusion inh: -2; rRNA inh HTS: -55; PGC1a acetyl inh: -21

Results for CCCCNC(=O)c1c(N)n(CCCOC)c2nc3ccccc3nc12 ?
Cneo AK release: 4; Env fusion inh: 14; PGC1a acetyl inh: -18

Results for CCCC(C)C1(CC)C(=O)NC(=O)N=C1N (centres undefined) ?
ERAP1 inh: 1; FGF22 binding: 44*; Env fusion inh: 9; rRNA inh HTS: 8; PGC1a acetyl inh: -9

What do the screens show for `Cc1cccc(C)c1-n1nnnc1C(c1cccc2ccccc12)N1CCC(n2c(=O)[nH]c3ccccc32)CC1` (centres undefined)?
Cneo AK release: 0; FGF22 binding: 0; Env fusion inh: 74*; rRNA inh HTS: 8; PGC1a acetyl inh: -17

How did CN(C)c1ccc(/C=C/C=C2/C(=O)NC(=O)N(c3ccccc3)C2=O)cc1 do in these assays?
ERAP1 inh: -1; FGF22 binding: 44*; Env fusion inh: -210

How did Nc1ccccc1C(=O)c1ccccc1 do in these assays?
Cneo AK release: -1; FGF22 binding: 0; Env fusion inh: -13; rRNA inh HTS: 10; PGC1a acetyl inh: -12

What do the screens show for `CSCCC(NC(=O)CCC(=O)OC1CC[C@H]2[C@@H]3CC[C@H]4CC(=O)CC[C@]4(C)[C@H]3CC[C@]12C)C(=O)O` (some centres undefined)?
Cneo AK release: -2; ERAP1 inh: -2; FGF22 binding: 0; Env fusion inh: -5; rRNA inh HTS: -24*; PGC1a acetyl inh: 7

How did CC(N)C(=O)NC1C2C(=C(O)CC(O)C2O)C(=O)OC1(C)C(Cl)Cl (centres undefined) do in these assays?
ERAP1 inh: 0; FGF22 binding: 0; Env fusion inh: 99*; rRNA inh HTS: -52; PGC1a acetyl inh: 74*

What do the screens show for `Cc1ccc(OC(=O)N(C)C[C@H]2OCc3ccccc3-c3c(n(C)c4ccccc34)C(=O)N([C@@H](C)CO)C[C@@H]2C)cc1`?
ERAP1 inh: -1; rRNA inh HTS: -3

Results for C/C(=N\NC(=O)c1ccccc1O)c1c(O)n(C2CCCCC2)c(=O)[nH]c1=O ?
Cneo AK release: -1; ERAP1 inh: -1; FGF22 binding: 0; Env fusion inh: 5; rRNA inh HTS: -18*; PGC1a acetyl inh: 4

How did CCCCn1c(O)c(C=NC2CCCCC2N)c(=O)[nH]c1=O (centres undefined) do in these assays?
Cneo AK release: 8; PGC1a acetyl inh: 15

Results for C/C(=N\NC(=O)c1ccccc1Cl)c1c(O)n(C2CCCCC2)c(=O)[nH]c1=O ?
Cneo AK release: 5; ERAP1 inh: 3; FGF22 binding: 0; Env fusion inh: -6; rRNA inh HTS: -32*; PGC1a acetyl inh: -10

Results for CCCCCCn1c(=O)c(C(=O)Nc2ncccc2C)c(O)c2ccccc21 ?
Cneo AK release: -3; ERAP1 inh: 0; FGF22 binding: 0; Env fusion inh: 83*; rRNA inh HTS: 6; PGC1a acetyl inh: 22

What do the screens show for `COC1/C=C/C=C(\C)Cc2cc(O)c(Cl)c(c2)N(C)C(=O)CC(OC(=O)C(C)C)C2(C)OC2C(C)C2CC1(O)NC(=O)O2` (centres undefined)?
ERAP1 inh: 0; FGF22 binding: 0; Env fusion inh: 56*; rRNA inh HTS: 13

How did Cc1ccc(/C=C2/C(=O)NC(=O)N(Cc3ccc(F)cc3)C2=O)o1 do in these assays?
ERAP1 inh: 0; FGF22 binding: 0; Env fusion inh: -133; rRNA inh HTS: 19

Results for CC1CCCCC12C(=O)NC(=O)NC2=O (centres undefined) ?
ERAP1 inh: 1; FGF22 binding: 0; Env fusion inh: -24; rRNA inh HTS: 8; PGC1a acetyl inh: 3

What do the screens show for `CCN1CCN(C(=O)COc2ccc3oc4c(c3c2)CCCC4)CC1`?
Cneo AK release: 1; ERAP1 inh: 0; FGF22 binding: 0; PGC1a acetyl inh: 22

How did N#CC(c1cccnc1)N1CCOCC1 (centres undefined) do in these assays?
Cneo AK release: 0; ERAP1 inh: 2; FGF22 binding: 0; Env fusion inh: 5; rRNA inh HTS: 17; PGC1a acetyl inh: 7

How did O=C(Nc1ccncc1)c1cccn(Cc2ccccc2)c1=O do in these assays?
ERAP1 inh: 5; FGF22 binding: 0; Env fusion inh: 56*; rRNA inh HTS: -13; PGC1a acetyl inh: 9

How did O=C(COc1ccc(Cl)cc1Cl)N1CCN(C/C=C/c2ccccc2)CC1 do in these assays?
Cneo AK release: 4; Env fusion inh: inconclusive; PGC1a acetyl inh: -3

What do the screens show for `COc1ccc(-[n+]2c(-c3ccccc3)cc(-c3ccc(C)cc3)cc2-c2ccccc2)cc1`?
Cneo AK release: -3; ERAP1 inh: 23; FGF22 binding: 0; Env fusion inh: 54; rRNA inh HTS: -45

How did Clc1cccc(Cl)c1NC1=NCCS1 do in these assays?
Cneo AK release: 4; ERAP1 inh: 0; FGF22 binding: 1; Env fusion inh: 29; rRNA inh HTS: -3; PGC1a acetyl inh: -1

Compound activity from PubChem BioAssay.
